# Measurements from PMC7704867 (Biochimica et biophysica acta. Biomembranes, 2020).
# Ends that are not written are not given here. Peptide text beside a SMILES is read from it. * marks the point of attachment. DOTA = O=C(O)CN1CCN(CC(=O)O)CCN(CC(=O)*)CCN(CC(=O)O)CC1
# Columns and labels:
# [1] = target: 15N-S100A10-AnxA2Nter fusion protein (Homo sapiens, UniProt P60903); assay type: binding
# [2] = target: Ac-^15N-F454G458G461-SW; experiment: NMR titration
# [3] = tested on: AnxA2; assay type: binding, human; details: 60 μM peptide, up to molar ratio 1:1, 1H-15N HSQC, 25°C, pH 5.5
# Procedure, shortened: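 Recombinant human AnxA2 (C-terminal thrombin site and His tag, expressed in E. coli C41(DE3)) titrated up to 1:1 molar ratio into uniformly 15N-labelled 12-residue CEACAM1-SF peptide (Trx-SMT3 fusion grown in M9/15NH4Cl, Ulp1-cleaved, HPLC-purified) at 60 μM. Buffer: 50 mM NaAc-d3, 2 mM DTT, 5% D2O. 1H-15N HSQC at 700 MHz with cryoprobe; chemical shift perturbations monitored.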
# [4] = target: S100A10-AnxA2Nter fusion protein [S100A10(1–92)-ENLYFQGD linker-AnxA2 peptide (1–13)]; experiment: NMR titration
Molecule,Kd [1] [µM],Kd [4] [µM],further results
CC(=O)N[C@@H](CS)C(=O)N[C@@H](Cc1ccccc1)C(=O)N[C@@H](CC(C)C)C(=O)N[C@@H](Cc1c[nH]cn1)C(=O)N[C@@H](Cc1ccccc1)C(=O)NCC(=O)N[C@@H](CCCCN)C(=O)N[C@@H](CCC(=O)O)C(=O)NCC(=O)N[C@@H](CO)C(=O)N[C@@H](CO)C(=O)NCC(=O)N1CCC[C@H]1C(=O)N[C@@H](CC(C)C)C(=O)N[C@@H](CCC(N)=O)C(=O)O [Ac-SW-T/E] (Ac-CFLHFGKEGSSGPLQ-OH),2330 ± 390,,
S100A10-AnxA2Nter fusion protein [S100A10(1–92)-ENLYFQGD linker-AnxA2 peptide (1–13)],,,Kd [2]: 460 µM
CC(=O)N[C@@H](CS)C(=O)N[C@@H](Cc1ccccc1)C(=O)N[C@@H](CC(C)C)C(=O)N[C@@H](Cc1c[nH]cn1)C(=O)N[C@@H](Cc1ccccc1)C(=O)NCC(=O)N[C@@H](CCCCN)C(=O)N[C@H](C(=O)NCC(=O)N[C@@H](CO)C(=O)N[C@@H](CO)C(=O)NCC(=O)N1CCC[C@H]1C(=O)N[C@@H](CC(C)C)C(=O)N[C@@H](CCC(N)=O)C(=O)O)[C@@H](C)O [Ac-SW] (Ac-CFLHFGKTGSSGPLQ-OH),880 ± 100,,
CC(=O)N[C@@H](CS)C(=O)N[C@@H](Cc1ccccc1)C(=O)N[C@@H](CC(C)C)C(=O)N[C@@H](Cc1c[nH]cn1)C(=O)N[C@@H](Cc1ccccc1)C(=O)NCC(=O)N[C@@H](CCCCN)C(=O)N[C@H](C(=O)NCC(=O)N[C@@H](CCC(=O)O)C(=O)N[C@@H](CO)C(=O)NCC(=O)N1CCC[C@H]1C(=O)N[C@@H](CC(C)C)C(=O)N[C@@H](CCC(N)=O)C(=O)O)[C@@H](C)O [Ac-SW-S/E] (Ac-CFLHFGKTGESGPLQ-OH),1580 ± 200,,
CC(=O)N[C@@H](CS)C(=O)N[C@@H](Cc1ccccc1)C(=O)N[C@@H](CC(C)C)C(=O)N[C@@H](Cc1c[nH]cn1)C(=O)N[C@@H](C)C(=O)NCC(=O)N[C@@H](CCCCN)C(=O)N[C@H](C(=O)NCC(=O)N[C@@H](CO)C(=O)N[C@@H](CO)C(=O)NCC(=O)N1CCC[C@H]1C(=O)N[C@@H](CC(C)C)C(=O)N[C@@H](CCC(N)=O)C(=O)O)[C@@H](C)O [Ac-SW-F/A] (Ac-CFLHAGKTGSSGPLQ-OH),2100 ± 810,,
453-HFGKTGSSGPLQ-464 [^15N-SW-12],,,chemical shift perturbation of peptide on titration with AnxA2 [3]: no chemical shift perturbation
CC(=O)N[C@@H](CS)C(=O)N[C@@H](Cc1ccccc1)C(=O)N[C@@H](CC(C)C)C(=O)N[C@@H](Cc1c[nH]cn1)C(=O)N[C@@H](Cc1ccccc1)C(=O)NCC(=O)N[C@@H](CCCCN)C(=O)N[C@@H](CCC(=O)O)C(=O)NCC(=O)N[C@@H](CCC(=O)O)C(=O)N[C@@H](CO)C(=O)NCC(=O)N1CCC[C@H]1C(=O)N[C@@H](CC(C)C)C(=O)N[C@@H](CCC(N)=O)C(=O)O [Ac-SW-TS/EE] (Ac-CFLHFGKEGESGPLQ-OH),3530 ± 1200,,
"Ac-CFLHFGKTGSSGPLQ [Ac-SW, CEACAM1 short form 15 amino acid peptide]",,880,stoichiometry N ([4]; scale: peptides per S100A10-AnxA2Nter fusion dimer): 2
Ac-CFLHAGKTGSSGPLQ [Ac-SW-F/A],,2100,
Ac-CFLHFGKEGSSGPLQ [Ac-SW-T/E],,2330,
Ac-CFLHFGKTGESGPLQ [Ac-SW-S/E],,1580,
Ac-CFLHFGKEGESGPLQ [Ac-SW-TS/EE],,3530,
"Ac-CFLHFGKTGRASDQR [Ac-LW, CEACAM1 long form 15 amino acid peptide]",,1220,
{DOTA}-GFLHFGKTGSSGPLQ (also: N-terminal DOTA chelated with Y3+) [Y-DOTA-SW],,1070,
